Compounds with a hit are over-represented: about 3.7% of the library has one in this group of screens.
rCAG RNA binder: binds r(CAG) RNA repeats; AID 651821; 370,000 tested, 1.3% active; r(CAG) RNA repeat, TO-PRO-1 dye displacement fluorescence; inhibition, % at 3 µM;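 active means inhibition above the plate cutoff, the mean of all test compounds on that plate plus 3 SD, cut at about 35% in these data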;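 further: 0% = DMSO alone and 100% = 100 µM mitoxantrone as full dye displacement; higher means more dye released from RNA so lower well fluorescence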
TAAR1 agonist: agonists of human TAAR1 | CHO RD-HGA16 TAAR1, Fluo-8 calcium fluorescence; vehicle wells 0%, saturating PEA agonist 100% | activation, % at 3 µM | 360,000 tested, 0.99% active | AID 624467;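 active means activation above the mean activation of all test compounds in the run plus 3 SD, cut at about 38% in these data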
Target sequence (Q96RJ0 whole entry, looked up): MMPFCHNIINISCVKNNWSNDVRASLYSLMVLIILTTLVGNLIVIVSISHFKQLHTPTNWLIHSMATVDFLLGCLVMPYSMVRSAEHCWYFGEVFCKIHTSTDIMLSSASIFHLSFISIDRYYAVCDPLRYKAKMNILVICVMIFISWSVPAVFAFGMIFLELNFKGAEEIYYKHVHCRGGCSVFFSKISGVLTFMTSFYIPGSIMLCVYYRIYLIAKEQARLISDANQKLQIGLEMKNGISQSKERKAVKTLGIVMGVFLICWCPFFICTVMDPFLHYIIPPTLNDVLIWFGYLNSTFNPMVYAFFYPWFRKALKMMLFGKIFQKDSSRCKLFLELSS
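Test system: RD-HGA16 (CHO) cells co-expressing Gα16 and hTAAR1 | Doses: Single dose, 3 µM | Schedule: 17-24 h seeding, 75 min 37 °C dye, 30 min RT | Evaluation: % activation from peak over basal fluorescence ratio, DMSO-to-PEA scaled | Technique: Kinetic Fluo-8 calcium fluorescence | Benchmarks: Low control DMSO, high control PEA (EC100)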
NS3 helicase inh: HCV NS3 helicase inhibition | NS3 helicase DNA unwinding, Cy5 molecular beacon fluorescence | inhibition, % at 10.9 µM | 290,000 tested, 0.56% active | AID 1800;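 active means inhibition above the mean of all tested compounds plus 3 SD, set per campaign, cut at about 35% in these data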;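 further: 0% = DMSO wells and 100% = thioflavine S control wells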
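Measured by: Cy5 fluorescence, 0 and 60 min reads / Assay system: NS3 helicase fragment of HCV / Control set: low DMSO, high thioflavine S at 110 µM / Times: 1 h reaction at 25 °C, ATP-initiated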
TAAR1 antagonist: human TAAR1 antagonism. Q96RJ0. CHO RD-HGA16 TAAR1, Fluo-8 calcium fluorescence, antagonist. inhibition, % at 3 µM. 360,000 tested, 1.5% active. AID 624466;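 active means inhibition above a per-plate cutoff, the mean inhibition of test compounds on that plate plus 3 SD, cut at about 49% in these data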;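 further: 0% = DMSO plus EC80 beta-PEA response and 100% = DMSO alone without agonist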
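Test system – hTAAR1-expressing CHO RD-HGA16 cells, Gα16-coupled · Reagent – β-PEA at EC80 concentration, post-compound challenge · Compound dosing – 3 µM, single point · Timing – 140 s kinetic read after compound, 140 s after agonist · Detection – Fluo-8 intracellular calcium dye fluorescence, real-time kinetic reads · Control set – DMSO and EC80 PEA controls · Repeats – n of 1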
HCV core dimer: HCV core protein dimerization inhibition. inhibition, % at 5 µM. TR-FRET GST/Flag-core106 dimerization, 1536-well. 300,000 tested, 0.33% active. AID 1899;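 active means inhibition above the mean of all tested compounds plus 3 SD, set per screening campaign, cut at about 45% in these data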
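test system = GST/Flag-tagged HCV core106 proteins | probe or stimulus = Eu donor and XL665 acceptor anti-tag antibodies | times = compound-protein-antibody incubation 4 h at 22.5 °C | signal = TR-FRET, excitation 340 nm, emission 617 and 671 nm | measure = percent inhibition of core106 dimerization signal | controls = wells lacking GST-core106 and wells with excess unlabelled core106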
TAAR1 ag confirm: human TAAR1 agonism, confirmed; shares compounds with TAAR1 agonist; 2,400 tested, 82% active; activation, % at 3 µM; CHO RD-HGA16 TAAR1, Fluo-8 calcium fluorescence; scaled: DMSO 0%, maximal phenethylamine 100%;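 active means activation above a cutoff set at the run's mean compound activation plus 3 SD, cut at about 39% in these data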
Ga16 ag counter: counter-screen for TAAR1 agonists: nonselective agonists in parental cells. 2,400 tested, 50% active. activation, % at 3 µM. CHO-Ga16 parental, Fluo-8 calcium fluorescence; normalized to maximal ATP response, DMSO zero. shares compounds with TAAR1 agonist;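 active means activation above the run cutoff, the mean activation over all tested wells plus 3 SD, cut at about 12% in these data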;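 further: 0% = DMSO wells and 100% = maximal ATP response on the peak over basal ratio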
TAAR1 desens: counter-screen for human TAAR1 agonists: agonists that desensitize TAAR1 | shares compounds with TAAR1 agonist | CHO RD-HGA16 hTAAR1, Fluo-8 calcium, beta-PEA response inhibition | inhibition, % at 3 µM | 2,400 tested, 46% active;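 active means inhibition above the run cutoff, the mean inhibition of all test compounds plus 3 SD, cut at about 49% in these data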;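 further: beta-PEA stimulus applied at its EC80; loss of beta-PEA calcium signal after compound pretreatment read as receptor desensitization; 0% = DMSO with beta-PEA at EC80 and 100% = DMSO alone without agonist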
Ga16 nonsel ant: nonselective Ga16 antagonism, counter-screen; shares compounds with TAAR1 agonist; CHO-Ga16 ATP-induced calcium, Fluo-8 fluorescence; inhibition, % at 3 µM; 2,400 tested, 39% active;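 active means inhibition above the plate's mean compound inhibition plus 3 SD, computed per plate, cut at about 22% in these data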;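 further: 0% = EC80 ATP with DMSO and 100% = DMSO wells without ATP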
Active calls of the source: *; i = inactive; . = not tested or not shown.

SMILES	rCAG RNA binder	TAAR1 agonist	NS3 helicase inh	TAAR1 antagonist	HCV core dimer	TAAR1 ag confirm	Ga16 ag counter	TAAR1 desens	Ga16 nonsel ant
COc1ccccc1N1CCN(Cc2cn[nH]c2-c2ccc(F)cc2)CC1	-5	121*	2	0	4	123*	80*	48	6
O=C(Cc1ccccc1)Nc1ccc(NC(=O)c2ccccc2)nc1	3	53*	-2	3	2	64*	2	31	12
COc1cc(/C=C(\C#N)c2nc3ccc(C)cc3[nH]2)c([N+](=O)[O-])cc1OC	10	47*	3	7	-11	33	30*	-2	10
Cc1cc2nc(NCCCO)n(CC(=O)c3cc(C(C)(C)C)c(O)c(C(C)(C)C)c3)c2cc1C	1	49*	.	44	-1	53*	30*	41	34*
O=C(CCN1CCc2ccccc2CC1)c1ccc2c(c1)OCCO2	-4	92*	9	85*	0	115*	4	97*	9
Cc1cccc(-c2nnc(SCC(=O)c3ccc(F)cc3)n2C)c1	2	.	.	.	.	.	.	.	.
CCOc1ccc(N2C(=O)CC(NCc3ccc(S(N)(=O)=O)cc3)C2=O)cc1 (stereo not drawn)	4	45*	1	-11	-1	6	2	-13	-2
Cc1cc(C)nc(/N=C(\N)Nc2ccc(SC(F)F)cc2)n1	15	102*	9	95*	-4	99*	63*	98*	69*
COc1ccc(Cc2nnc(SCC(=O)N3CCc4ccccc4C3)o2)cc1	-1	55*	-10	-1	4	75*	2	12	10
Cc1[nH]c(C)c(S(=O)(=O)NCCc2ccccc2)c1C(=O)N1CCCCC1	1	53*	8	-10	-1	19	1	-1	2
O=C(O)c1ccc(N/N=C/C(Br)=C/c2ccccc2)cc1	16	122*	18	60*	-3	33	19*	34	21
O=C(NCCc1ccccc1)OCc1cn(-c2ccc(F)cc2)nn1	1	.	.	.	.	.	.	.	.
COC(=O)[C@]12C[C@H](CC(=O)N3CCCCC3)C(=O)N(CCc3ccc(OC)c(OC)c3)C1=C[C@H](C(C)C)O[C@@H]2C1CC1	0	.	.	.	.	.	.	.	.
COC(=O)[C@]12C[C@H](CC(=O)NCc3ccc(OC)c(OC)c3)C(=O)N(Cc3ccco3)C1=C[C@H](COCc1ccccc1)O[C@@H]2C	7	.	.	.	.	.	.	.	.
CCN(CC)c1ccc(/C=C2/SC(=O)N(C(C)C)C2=O)o1	1	73*	28	54*	.	69*	73*	64*	68*
Cc1cc(S(=O)(=O)Nc2cccc(Cl)c2)c(C)s1	4	40*	-9	12	7	60*	10	17	12
O=C(O)c1ccccc1/C=N/Nc1ccc(S(=O)(=O)N2CCCC2)cc1[N+](=O)[O-]	8	-2	4	-16	-1	.	.	.	.
Cc1cc(C)cc(NC(=O)OC2CC3CC2[C@H]2CCCCN2[C@H]3Cc2ccccc2)c1 (stereo partly drawn)	6	.	.	.	.	.	.	.	.
Nn1c(SCC(=O)NC2CCCCC2)nnc1-c1cc(-c2ccccc2)n[nH]1	0	.	.	.	.	.	.	.	.
COc1ccc(C(OCC(O)CNC(C)c2ccccc2)c2ccc(OC)cc2)cc1 (stereo not drawn)	-5	14	-54	2	3	.	.	.	.
Nc1nc2c(ncn2[C@@H]2O[C@H](C(=O)NCCCN3CCCC3=O)[C@@H](O)[C@H]2O)c(=O)[nH]1	1	2	.	-18	.	.	.	.	.
Cc1ccc(-c2c(C(=O)N/N=C/c3ccoc3)nnn2-c2nonc2N)cc1	4	73*	-5	20	2	87*	59*	14	6
COC(=O)[C@@]12CCCCC3=C1N(CCC3)C(=O)[C@H]2CC(=O)N1CCCC1	2	.	.	.	.	.	.	.	.
NS(=O)(=O)c1ccc(CCNC(=O)c2cc(-c3ccco3)nc3ccccc23)cc1	27	0	.	-28	.	.	.	.	.
C[C@H]1COc2cc(Br)ccc2S(=O)(=O)N1Cc1cn(CCC2OCCCO2)nn1	2	.	.	.	.	.	.	.	.
SMILES	rCAG RNA binder	TAAR1 agonist	NS3 helicase inh	TAAR1 antagonist	HCV core dimer	TAAR1 ag confirm	Ga16 ag counter	TAAR1 desens	Ga16 nonsel ant
CC(Oc1ccc2c(-c3ccccc3)cc(=O)oc2c1)C(=O)N[C@H](Cc1c[nH]c2ccccc12)C(=O)O (stereo partly drawn)	31	2	-24	-4	5	.	.	.	.
O=C(O)C1C2CCC(C2)C1C(=O)NCCc1cccc(Cl)c1 (stereo not drawn)	0	76*	-3	86*	-1	88*	-1	73*	0
CC(C)(C)c1ccc(C2(C)NC(=O)N(CC(=O)c3ccc[nH]3)C2=O)cc1 (stereo not drawn)	8	56*	1	-13	21	35	13*	22	18
CS(=O)(=O)N(Cc1ccccc1)c1ccc(C(=O)N2CCc3ccccc3C2)cc1	-5	93*	-15	91*	9	101*	8	97*	25*
c1ccc(CCn2nnnc2C(c2cccs2)N2CCN(Cc3ccc4c(c3)OCO4)CC2)cc1 (stereo not drawn)	-10	85*	-35	73*	5	95*	1	89*	3
CN(C)C(=O)N1CCN(C(=O)[C@H](CCc2ccccc2)NC(=O)[C@H]2O[C@@H](n3cnc4c(N)ncnc43)[C@H](O)[C@@H]2O)CC1	0	1	.	-5	.	.	.	.	.
CCOC(=O)c1c(S(=O)(=O)NCCc2cccs2)c(C)n(C)c1C	-3	55*	-6	-32	-3	7	2	7	6
O=C(CCc1ccccc1)N[C@H]1[C@@H](OC(=O)c2ccco2)CCC[C@@]12C(=O)N(Cc1ccccc1)c1ccccc12	8	.	.	.	.	.	.	.	.
Cn1c(=O)c(N)c2c3c(c(Br)ccc31)C(=O)c1ccccc1-2	i	84*	10	36	-15	7	21*	33	35*
C[C@H]1CN(C2CCCCC2)C(=O)[C@@H]1CC(=O)Nc1ccccc1	0	2	.	2	.	.	.	.	.
Cc1ccc(-c2nnn(CC(=O)NCCc3ccc4c(c3)OCO4)n2)cc1	0	78*	-3	67*	3	47*	10	23	16
O=c1[nH]c(=O)n(-c2ccccc2)c2c1C(C(F)(F)F)(C(F)(F)F)N=C(CCC1CCCCC1)N2	-1	47*	10	-2	11	101*	70*	95*	52*
CCCCOc1ccc(C(=O)n2ccc3ccc(-c4ccc5ccn(Cc6cccc(C(=O)OC)c6)c5c4)cc32)cc1	17	.	.	.	.	.	.	.	.

Compound activity as filed in PubChem.
